Assay results from ChEMBL document CHEMBL1240382, “Elucidation of the pharmacokinetic/pharmacodynamic determinant of colistin activity against Pseudomonas aeruginosa in murine thigh and lung infection models” (Antimicrob Agents Chemother, 2010).

Assays:
Assay type in all cases: ADME, organism-based
Details in all cases: in vivo
Mus musculus [1] = experiment: Cmax in Pseudomonas aeruginosa infected neutropenic Swiss mouse at 5 mg/kg, sc; set-up: dose 5 mg/kg, route subcutaneous
In short: (§1)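 Single s.c. colistin (sulfate) dose (5, 10, 20 or 40 mg/kg) in neutropenic thigh-infected mice; central-vein blood at 6–8 times over 10 h, 4 mice per time; plasma colistin by HPLC (0.10–4.00 mg/liter calibration). Unbound levels from concentration-dependent fu (equilibrium dialysis, pH 7.4 phosphate buffer, 21 h, 37°C); parameters by noncompartmental analysis.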

Mus musculus [2] = experiment: Cmax in Pseudomonas aeruginosa infected neutropenic Swiss mouse at 10 mg/kg, sc; set-up: dose 10 mg/kg, route subcutaneous; in short: as §1
Mus musculus [3] = experiment: Cmax in Pseudomonas aeruginosa infected neutropenic Swiss mouse at 20 mg/kg, sc; set-up: dose 20 mg/kg, route subcutaneous; in short: as §1
Mus musculus [4] = experiment: Cmax in Pseudomonas aeruginosa infected neutropenic Swiss mouse at 40 mg/kg, sc; set-up: dose 40 mg/kg, route subcutaneous; in short: as §1
Mus musculus [5] = experiment: Tmax in Pseudomonas aeruginosa infected neutropenic Swiss mouse at 5 mg/kg, sc; set-up: dose 5 mg/kg, route subcutaneous; in short: as §1
Mus musculus [6] = experiment: Tmax in Pseudomonas aeruginosa infected neutropenic Swiss mouse at 10 mg/kg, sc; set-up: dose 10 mg/kg, route subcutaneous; in short: as §1
Mus musculus [7] = experiment: Tmax in Pseudomonas aeruginosa infected neutropenic Swiss mouse at 20 mg/kg, sc; set-up: dose 20 mg/kg, route subcutaneous; in short: as §1
Mus musculus [8] = experiment: Tmax in Pseudomonas aeruginosa infected neutropenic Swiss mouse at 40 mg/kg, sc; set-up: dose 40 mg/kg, route subcutaneous; in short: as §1
Mus musculus [9] = experiment: Apparent volume of distribution to bioavailability in Pseudomonas aeruginosa infected neutropenic Swiss mouse at 5 mg/kg, sc; in short: as §1
Mus musculus [10] = experiment: Apparent volume of distribution to bioavailability in Pseudomonas aeruginosa infected neutropenic Swiss mouse at 10 mg/kg, sc; in short: as §1
Mus musculus [11] = experiment: Apparent volume of distribution to bioavailability in Pseudomonas aeruginosa infected neutropenic Swiss mouse at 20 mg/kg, sc; in short: as §1
Mus musculus [12] = experiment: Apparent volume of distribution to bioavailability in Pseudomonas aeruginosa infected neutropenic Swiss mouse at 40 mg/kg, sc; in short: as §1
Mus musculus [13] = experiment: Half life in Pseudomonas aeruginosa infected neutropenic Swiss mouse at 5 mg/kg, sc; set-up: dose 5 mg/kg, route subcutaneous; in short: as §1
Mus musculus [14] = experiment: Half life in Pseudomonas aeruginosa infected neutropenic Swiss mouse at 10 mg/kg, sc; set-up: dose 10 mg/kg, route subcutaneous; in short: as §1
Mus musculus [15] = experiment: Half life in Pseudomonas aeruginosa infected neutropenic Swiss mouse at 20 mg/kg, sc; set-up: dose 20 mg/kg, route subcutaneous; in short: as §1
Mus musculus [16] = experiment: Half life in Pseudomonas aeruginosa infected neutropenic Swiss mouse at 40 mg/kg, sc; set-up: dose 40 mg/kg, route subcutaneous; in short: as §1

Cmax (Mus musculus [1]): 310 ng/mL | Cmax (Mus musculus [2]): 1440 ng/mL | Cmax (Mus musculus [3]): 3290 ng/mL | Cmax (Mus musculus [4]): 8890 ng/mL | Tmax (Mus musculus [5]): 1 h | Tmax (Mus musculus [6]): 0.5 h | Tmax (Mus musculus [7]): 2 h | Tmax (Mus musculus [8]): 2 h | Vc/F (Mus musculus [9]): 10.1 L/kg | Vc/F (Mus musculus [10]): 4.63 L/kg | Vc/F (Mus musculus [11]): 4.88 L/kg | Vc/F (Mus musculus [12]): 3.27 L/kg | t1/2 (Mus musculus [13]): 0.298 h | t1/2 (Mus musculus [14]): 1.14 h | t1/2 (Mus musculus [15]): 1.34 h | t1/2 (Mus musculus [16]): 1.39 h
Sequence: COLISTIMETHATE SODIUM
